# Screening data (PubChem)
# An excerpt weighted towards active compounds, which were near 3.5% of everything screened.
# MrgX1 allo act = positive allosteric modulators of MrgX1, primary screen, HEK293 cells, Fluo-4 calcium flux. Mas-related G-protein coupled receptor member X1 (Homo sapiens), Q96LB2. FDSS; active compounds read high. B-score at 10 µM. 310,000 compounds, 0.63% hits. AID 588675, 2011;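 active = plate-corrected calcium response at least 3 library SD above typical, normal starting fluorescence, not activating the receptor alone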;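 note: compound read alongside a low EC10 to EC30 dose of BAM8-22 agonist; peak minus trough fluorescence over baseline measured at the second addition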
# Target sequence (Q96LB2 whole entry, looked up): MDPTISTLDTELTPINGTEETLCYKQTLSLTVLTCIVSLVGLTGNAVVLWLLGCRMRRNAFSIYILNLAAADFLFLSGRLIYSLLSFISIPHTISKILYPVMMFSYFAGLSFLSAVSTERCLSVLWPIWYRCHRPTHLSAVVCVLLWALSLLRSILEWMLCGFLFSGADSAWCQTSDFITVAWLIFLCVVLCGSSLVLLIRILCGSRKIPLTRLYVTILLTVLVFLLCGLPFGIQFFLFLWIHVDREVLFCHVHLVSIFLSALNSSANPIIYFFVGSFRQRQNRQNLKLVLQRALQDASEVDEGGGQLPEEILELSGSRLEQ
# MrgX1 antag = antagonists of human MrgX1 receptor, primary screen, HEK293 cells, Fluo-4 calcium flux. Mas-related G-protein coupled receptor member X1 (Homo sapiens), Q96LB2. BAM8-22 antagonism; active compounds read low. B-score at 10 µM. 310,000 compounds, 1.3% hits. AID 588676, 2011;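 active = calcium-response B-score plate-corrected more than 3 library SD below zero, starting fluorescence within 5 deviations, no agonist response on first addition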;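 note: peak minus trough fluorescence over baseline after final BAM8-22 challenge near maximal dose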
# RGS4 inh = RGS4 inhibitors, primary screen, cell-based, HEK293 M3R inducible RGS4, calcium flux. Regulator of G-protein signaling 4 (Homo sapiens), P49798. Fluo-4 calcium flux; active compounds read high; triggered by carbachol at its EC20. B-score at 10 µM. 310,000 compounds, 0.45% hits;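 active = B-score, a plate-corrected calcium signal, over three deviations above library mean, with baseline fluorescence within five deviations of library mean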;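 note: RGS4 expression induced by doxycycline in cells with stable M3 receptor; B-score is computed from the integrated fluorescence ratio over baseline after carbachol; higher B-score means a larger calcium signal and so more RGS4 inhibition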
# Target sequence (P49798 whole entry, looked up): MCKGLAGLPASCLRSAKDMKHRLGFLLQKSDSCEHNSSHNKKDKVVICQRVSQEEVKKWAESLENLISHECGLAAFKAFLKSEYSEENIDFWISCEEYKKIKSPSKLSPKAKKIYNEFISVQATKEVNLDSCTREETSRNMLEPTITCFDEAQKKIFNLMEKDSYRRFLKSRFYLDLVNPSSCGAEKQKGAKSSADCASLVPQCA
# MrgX1 agonist = agonists of human MrgX1 receptor, primary screen, HEK293 cells, Fluo-4 calcium flux. 310,000 compounds, 0.44% hits. B-score at 10 µM. Fluo-4 calcium fluorescence, agonist mode; active compounds read high. AID 588627, 2011. Mas-related G-protein coupled receptor member X1 (Homo sapiens), Q96LB2;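 active = calcium response B-score plate-corrected fluorescence ratio at least 3 library SD, with starting fluorescence B-score inside 5 SD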
#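 times = overnight plating, then 30 min 37 °C plus 30 min room-temperature dye loading | assay system = stable human MrgX1 HEK293 cell line | input = fifteen thousand cells per well | signal = kinetic calcium dye fluorescence, Fluo-4 NW | dosing = compound delivered in addition one of three | read-out = B-scored fluorescence response ratio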
# RGS4 pot = RGS4 potentiators or activators, primary screen, cell-based, HEK293 M3R inducible RGS4, calcium flux | B-score at 10 µM | 310,000 compounds, 0.92% hits | AID 463111, 2010 | carbachol calcium flux Fluo4; active compounds read low;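 active = B-score of the integrated calcium signal more than 4 SD below the library mean, with starting fluorescence not abnormally high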;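 note: negative B-score means reduced calcium response which marks RGS4 activation or potentiation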
#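 test system = HEK293 cells with stable M3R and inducible RGS4 | schedule = recording 10 s baseline at 1 Hz, 100 s post-agonist | technique = Fluo4-AM (2 µM) calcium-flux fluorescence, kinetic read | measure = Agonist-evoked peak-minus-minimum fluorescence over baseline, integrated ratio, B score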
# RGS4 activ val = reduced carbachol calcium response, RGS4-induced M3R cells, confirmation, RGS4 activator project, cell-based, HEK293 M3R/RGS4 inducible, calcium flux, duplicate; shares compounds with RGS4 pot; 1,100 compounds, 89% hits; AID 602282, 2012; carbachol calcium flux Fluo4; inhibition, % at 10 µM;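 active = inhibition above 3 SD of the buffer control wells, cut at about 41% in these data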;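 note: signal is the integrated peak-minus-minimum Fluo4 fluorescence over baseline ratio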
# RGS4 act ctr = activity in cells without induced RGS4 expression; shares compounds with RGS4 pot; 1,100 compounds, 82% hits; HEK293 M3R non-induced RGS4, Fluo4 calcium flux; after carbachol challenge at its EC90; inhibition, % at 10 µM;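 active = inhibition exceeding 3 SD of buffer-only control wells, cut at about 26% in these data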;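 note: percent drop in integrated peak-minus-baseline over baseline Fluo4 ratio after carbachol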
# Starred values were filed as active, the others as inactive; i = inactive; / = no result given.
SMILES,MrgX1 allo act,MrgX1 antag,RGS4 inh,MrgX1 agonist,RGS4 pot,RGS4 activ val,RGS4 act ctr
COc1ccc(Cl)cc1NC(=O)CN(C)C(=O)Cc1ccc2c(c1)CCC2,i,i,i,i,i,/,/
CN1C2CCC1CC(NC(=O)CSc1ccc(Cl)cc1)C2 (stereo not given),i,i,i,i,-9*,59*,0
CCOC(=O)c1c2c3c(cccc3n(C)c1=O)C(=O)c1ccccc1-2,i,i,i,i,i,/,/
CCOC(=O)C1=C(C)N2C(=C(C#N)[C@@H]1c1ccc(C(=O)OC)cc1)SC[C@@]2(O)C(C)(C)C,i,i,i,i,-9.1*,59*,0
CCNc1nc(NC(C)(C)C)nc(N2CCCCC2)n1,i,i,i,i,-7.9*,94*,93*
CN1CCN(CCNC(=O)c2ccc3nc(-c4ccc(F)cc4)c(-c4ccc(F)cc4)nc3c2)CC1,i,i,i,i,-9.7*,90*,84*
COc1ccc(-c2oc3ncnc(NCCN4CCOCC4)c3c2-c2ccc(OC)cc2)cc1,i,i,i,i,-9.8*,88*,70*
CC(=O)Nc1ccc(CN2CCCC(C(=O)c3ccc(C(F)(F)F)cc3)C2)cc1 (stereo not given),i,i,i,i,-10*,72*,84*
O=C1OC(Nc2nc(-c3ccc(F)cc3)cs2)c2ccccc21 (stereo not given),i,i,i,i,i,/,/
Cc1c(C(=O)OC(C)CCN(C)C)oc2ccccc12 (stereo not given),i,i,i,i,-11*,93*,82*
O=C(CN1C(=O)S/C(=C/c2ccc(N3CCOCC3)cc2)C1=O)N1CCOCC1,i,i,i,i,-7.2*,/,/
COC(C#CCCN(C)C)(c1ccccc1)c1ccccc1,i,i,i,i,-8.4*,92*,96*
Cn1c(SCCN2CCCC2)nnc1C1CCN(S(=O)(=O)c2ccc(F)cc2)CC1,i,i,i,i,-7.8*,50*,0
Cc1nc2ccc(S(=O)(=O)NCC(=O)NCCc3ccc(Cl)cc3)cc2s1,i,i,i,i,i,/,/
Cn1nc(C(=O)NNC(=O)CCc2ccccc2Cl)c2ccccc2c1=O,i,i,i,i,i,/,/
CN(C)CCC(=O)N1c2ccccc2Sc2ccc(Cl)cc21,i,i,i,i,-14*,94*,98*
CCc1nc2ccccc2c(C(=O)OCC(=O)Nc2cccc(S(=O)(=O)NC3=NCCCCC3)c2)c1C,i,i,i,i,-7.7*,64*,0
O=c1[nH]c2ccccc2nc1-c1ccccc1,i,i,i,i,i,/,/
CC1CCCCN1C(=O)c1cc2nc(-c3ccccc3)cc(-c3ccccc3)n2n1 (stereo not given),i,i,i,i,-7.9*,74*,0
CC(=O)c1ccc(N2CCN(C(=O)c3cc(-c4ccncc4)nc4ccc(Br)cc34)CC2)cc1,i,i,i,i,-9.3*,68*,0
COc1ccc(-c2nn(-c3ccccc3)cc2C(=O)Nc2nccs2)cc1,i,i,i,i,-8.7*,68*,0
COc1cccc(OCCn2cc(C(=O)c3ccco3)c3ccccc32)c1,i,i,i,i,-11*,90*,50*
COC(=O)c1cc2sccc2n1Cc1nc(-c2cccc(Cl)c2)oc1C,i,i,i,i,i,/,/
CCCC(=O)Nc1c(-c2ccccc2Cl)c(=O)c2ccccc2n1C,i,i,i,i,i,/,/
CCCc1ncc(C(O)(c2ccccc2)c2ccc(C)cc2)n1C (stereo not given),i,i,i,i,-7.9*,92*,63*
SMILES,MrgX1 allo act,MrgX1 antag,RGS4 inh,MrgX1 agonist,RGS4 pot,RGS4 activ val,RGS4 act ctr
Cn1cc(C(C[N+](=O)[O-])c2ccccc2)c2ccccc21 (stereo not given),i,i,i,i,i,/,/
COc1ccc(-c2csc3ncnc(N4CCN(c5ccccc5Cl)CC4)c23)cc1,i,i,i,i,-8.6*,76*,84*
O=C(CCS(=O)(=O)c1ccccc1)NC1CCCCC1,i,i,i,i,i,/,/
Cc1ccc(Cl)cc1N1CCN(C(=O)CCCn2c(=O)c3cccn3c3cccnc32)CC1,i,i,i,i,-7.9*,84*,50*
O=C(NNC(=S)NC(=O)c1ccccc1[N+](=O)[O-])c1ccccc1,i,i,i,i,i,/,/
CCOC(=O)c1ccc(NC(=O)/C=C/c2cccs2)cc1,i,i,i,i,i,/,/
Cn1c(=O)c2[nH]c(SCC(=O)c3ccc(F)cc3)nc2n(C)c1=O,i,i,i,i,i,/,/
CCCCN(C)CCCNC(=O)c1cc(=O)[nH]c2ccc(S(=O)(=O)N3CCCCC3C)cc12 (stereo not given),i,i,i,i,i,/,/
Cc1c(NC(=O)CSc2ncccn2)c(=O)n(-c2ccccc2)n1C,i,i,i,i,i,/,/
Cc1cccc(OCC(=O)N2CCN(c3nnc(-c4ccccc4)c4ccccc34)CC2)c1,i,i,i,i,-8*,78*,30*
CSc1ccccc1C(=O)Nc1ccccc1C(=O)NC(C)C,i,i,i,i,i,/,/
CC(C)CSC1=NSC2=NC(=O)/C(=C\c3coc4ccccc4c3=O)C(=N)N12,i,i,i,i,-12*,98*,100*
CC(C)(C)c1[nH]nc2c1C(c1cccnc1)C(C#N)=C(N)O2 (stereo not given),i,i,i,i,i,/,/
c1ccc(N2CCN(c3cnccn3)CC2)nc1,i,i,i,i,-8.4*,0,0
CCN1CCN(C(=O)c2ccc3nc(-c4ccccc4)c(-c4ccccc4)nc3c2)CC1,i,i,i,i,-9.4*,73*,84*
COc1cc(C(=O)c2c(C)c(CCC#N)n3ccccc23)cc(OC)c1OC,i,i,i,i,i,/,/
